High-throughput results from PubChem.
Rows were chosen to be rich in hits. Some 1% of all compounds tested hit in one or more screens of this group.
PME-1 primary: PME-1 inhibitors via competitive probe labeling, primary screen, biochemical, fluorescence polarization, FP-Rh probe, HTS. 320,000 compounds, 0.53% hits. Protein phosphatase methylesterase 1 (Homo sapiens), Q9Y570. inhibition, % at 5.9 µM. recombinant PME-1;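 active = inhibition above the campaign mean of all compounds plus 3 SD, cut at about 26% in these data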;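 note: competitive labeling of PME-1 active site by serine hydrolase directed probe; 0% = PME-1 with DMSO and 100% = wells lacking PME-1 enzyme; inhibitors block probe labeling so polarization falls and inhibition rises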
Target sequence (Q9Y570 whole entry, looked up): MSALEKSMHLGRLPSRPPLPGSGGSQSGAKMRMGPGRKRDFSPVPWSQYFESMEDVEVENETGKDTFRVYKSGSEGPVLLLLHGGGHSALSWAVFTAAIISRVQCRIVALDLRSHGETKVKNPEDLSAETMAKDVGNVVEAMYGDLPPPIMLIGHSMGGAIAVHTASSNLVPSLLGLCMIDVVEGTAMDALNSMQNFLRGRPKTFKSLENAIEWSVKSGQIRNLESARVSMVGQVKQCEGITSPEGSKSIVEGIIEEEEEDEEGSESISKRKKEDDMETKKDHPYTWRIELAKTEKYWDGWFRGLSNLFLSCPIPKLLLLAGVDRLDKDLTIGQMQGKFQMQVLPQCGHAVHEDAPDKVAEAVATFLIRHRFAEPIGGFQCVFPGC
LYPLA2 counter: LYPLA2 inhibitors, primary screen, counter-screen for PME1 inhibitor project, biochemical, fluorescence polarization, FP-Rh probe ABPP; inhibition, % at 5.9 µM; Acyl-protein thioesterase 2 (Homo sapiens), O95372; 320,000 compounds, 0.38% hits; recombinant LYPLA2;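 active = inhibition above the screen-wide mean plus 3 SD, limit set per campaign, cut at about 26% in these data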;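 note: 0% = LYPLA2 with DMSO and 100% = wells lacking LYPLA2 enzyme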
procasp3 activ: activators of human procaspase-3 D3A mutant, primary screen, biochemical, absorbance, PC-3 D3A mutant, single concentration; recombinant procaspase-3 D3A, Ac-DEVD-pNA absorbance 405 nm; activation, % at 8.5 µM; 330,000 compounds, 0.11% hits;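 active = activation above the mean of all tested compounds plus 3 SD, cut at about 21% in these data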;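 note: 0% = DMSO alone and 100% = DMSO wells spiked with extra 5 µM PC-3 D3A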
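Compound: 8.5 µM single point, 0.8% DMSO / Material: Autoprocessing-dead procaspase-3 D3A mutant enzyme / Timing: 1 h preincubation plus 2 h reaction at 25 °C / Medium: Zinc-free HEPES/NaCl buffer with 0.01% Triton X-100 at pH 7.4 / Technique: 405 nm absorbance of p-nitroaniline, reads at 0 and 120 min / Repeats: one well per compound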
procasp7 counter: procaspase-7 activators, primary screen, counter-screen for procaspase-3 activator project, biochemical, absorbance, HTS, human; Caspase-7 (Homo sapiens), P55210; recombinant procaspase-7, Ac-DEVD-pNA absorbance 405 nm; D23A/D198A/D206A triple mutant, cannot self-cleave; scale: DMSO 0, 5 µM enzyme 100; activation, % at 8.5 µM; 330,000 compounds, 0.093% hits;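 active = percent activation above the screen-wide mean plus 3 SD, cut at about 25% in these data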
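Assay system: Uncleavable procaspase-7 mutant enzyme; Input: 2 µM procaspase-7 mutant as dispensed; Also added: DEVD-pNA substrate; Medium: Zinc-free HEPES pH 7.4 with 300 mM NaCl, 0.01% Triton X-100; Timing: 1 h compound preincubation, 2 h substrate cleavage, 25 °C; Measured by: Epi-absorbance of released pNA at 405 nm, two timepoints.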
LYPLA1 inh: LYPLA1 inhibitors, primary screen, counter-screen for PME1 inhibitor project, biochemical, fluorescence polarization, FP-Rh probe ABPP; AID 2174, 2009; inhibition, % at 5.9 µM; Acyl-protein thioesterase 1 (Homo sapiens), O75608; recombinant LYPLA1; 320,000 compounds, 0.16% hits;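 active = inhibition above the mean of all tested compounds plus 3 SD, set per campaign, cut at about 14% in these data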;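 note: inhibitors block serine hydrolase probe labeling of LYPLA1 so polarization falls; 0% = enzyme with DMSO and 100% = wells lacking LYPLA1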
Target sequence (O75608 whole entry, looked up): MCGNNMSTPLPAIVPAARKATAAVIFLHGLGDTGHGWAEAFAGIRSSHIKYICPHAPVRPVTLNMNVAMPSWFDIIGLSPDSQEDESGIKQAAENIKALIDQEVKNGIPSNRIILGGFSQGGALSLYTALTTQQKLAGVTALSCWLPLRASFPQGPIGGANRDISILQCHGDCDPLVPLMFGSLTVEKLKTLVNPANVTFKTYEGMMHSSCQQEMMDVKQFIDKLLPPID
Fam108B inh: mouse Fam108B serine hydrolase inhibitors, primary screen, counter-screen for RBBP9 inhibitor project, biochemical, fluorescence polarization | recombinant Fam108B, FP-Rh probe fluorescence polarization | inhibition, % at 9.51 µM | 300,000 compounds, 0.33% hits;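 active = inhibition above the screen mean inhibition plus 3 SD, computed separately per campaign, cut at about 18% in these data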;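 note: inhibitors lower polarization as less probe binds the enzyme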
* hit, by the source's call.

What do the screens show for `CN(Cc1ccccc1)C(=O)c1ccc(NC(=O)Cc2cccc(NC(=O)C3CCN(C(=O)C4CCCCC4)CC3)c2)cc1`?
PME-1 primary: -10.6; LYPLA2 counter: -11.9; procasp3 activ: 0.5; procasp7 counter: 16.1; LYPLA1 inh: -7.2

How did NS(=O)(=O)c1ccc(N2N=C(c3ccccc3)CC2c2ccc(F)cc2)cc1 (stereo not given) do in these assays?
PME-1 primary: 1.7; LYPLA2 counter: 5.4; procasp3 activ: 64.0*; procasp7 counter: 85.7*; LYPLA1 inh: 0.8; Fam108B inh: 10.8

What do the screens show for `COc1ccc(C(=O)c2sc3nc(-c4ccccc4)ccc3c2N)cc1`?
PME-1 primary: 34.7*; LYPLA2 counter: 14.2; procasp3 activ: -28.3; procasp7 counter: -41.2; LYPLA1 inh: -3.5; Fam108B inh: 13.9

What do the screens show for `O=C(CN(C(=O)CCC(=O)Nc1ccccn1)c1ccc2c(c1)OCO2)NCc1ccc(F)cc1`?
PME-1 primary: 6.0; LYPLA2 counter: 2.9; procasp3 activ: 1.6; procasp7 counter: 5.6; LYPLA1 inh: 2.5; Fam108B inh: 4.0

Results for COc1ccc(C(=O)N/N=C(\C)c2ccc(NC(=O)Cc3ccccc3)cc2)c(OC)c1 ?
PME-1 primary: 4.8; LYPLA2 counter: 1.2; procasp3 activ: -0.2; procasp7 counter: -5.6; LYPLA1 inh: -3.5; Fam108B inh: -1.3

What do the screens show for `COc1ccc(Nc2ncnc3sc(-c4ccccc4)cc23)cc1`?
PME-1 primary: 33.5*; LYPLA2 counter: 9.6; procasp3 activ: -6.3; procasp7 counter: 19.5; LYPLA1 inh: -3.5; Fam108B inh: 12.2

What do the screens show for `O=C(NNc1ccccc1[N+](=O)[O-])Nc1ccc(F)cc1`?
PME-1 primary: 5.0; LYPLA2 counter: 16.7; procasp3 activ: -20.1; procasp7 counter: -21.6; LYPLA1 inh: -2.3; Fam108B inh: -6.4

How did COc1ccc(N2CC(NC(=O)N3CCN(C(=O)c4ccco4)CC3)CC2=O)cc1OC (stereo not given) do in these assays?
PME-1 primary: 2.9; LYPLA2 counter: 3.8; procasp3 activ: -2.4; procasp7 counter: -9.0; LYPLA1 inh: 0.7; Fam108B inh: -4.8

What do the screens show for `O=[N+]([O-])c1cccc(C2Nc3cccc4cccc(c34)N2)c1`?
PME-1 primary: 20.9; LYPLA2 counter: 1.7; procasp3 activ: 3.6; procasp7 counter: -10.2; LYPLA1 inh: -4.6; Fam108B inh: 20.6*

How did Cc1cccc(-n2c(C)cc(C)c(C#N)c2=O)c1 do in these assays?
PME-1 primary: -3.2; LYPLA2 counter: 6.8; procasp3 activ: 5.3; procasp7 counter: 11.3; LYPLA1 inh: 1.5; Fam108B inh: -0.2

How did O=C(C[n+]1ccc2ccccc2c1)c1cccc2ccccc12 do in these assays?
PME-1 primary: -0.4; LYPLA2 counter: 4.6; procasp3 activ: 0.8; procasp7 counter: -3.2; LYPLA1 inh: 2.4; Fam108B inh: 3.8

How did COC(=O)c1c(NC(=S)NN2CCN(C)CC2)sc2c1CCC(C)C2 (stereo not given) do in these assays?
PME-1 primary: 8.2; LYPLA2 counter: -0.2; procasp3 activ: -12.4; procasp7 counter: 3.1; LYPLA1 inh: -0.4; Fam108B inh: 1.8

Results for CN(C)/C=C(\C#N)C(=O)Nc1ccc(O)cc1F ?
PME-1 primary: 4.3; LYPLA2 counter: 2.8; procasp3 activ: 3.4; procasp7 counter: 1.6; LYPLA1 inh: 0.8; Fam108B inh: 0.7

How did COc1ccc(CNC(=O)CN(C(=O)CCC(=O)Nc2ccccn2)c2cccc(C)c2C)cc1 do in these assays?
PME-1 primary: -0.7; LYPLA2 counter: 0.7; procasp3 activ: 1.3; procasp7 counter: 2.0; LYPLA1 inh: 1.1; Fam108B inh: -1.9

Results for CCN(CC)S(=O)(=O)c1cc(NC(=O)COC(=O)c2ccc(NC(=O)CC#N)cc2)ccc1C ?
PME-1 primary: -1.6; LYPLA2 counter: -9.7; procasp3 activ: -2.9; procasp7 counter: 2.6; LYPLA1 inh: -16.5; Fam108B inh: -3.0

Results for N#Cc1cc2ccccc2nc1SCC(=O)Nc1ccccc1N1CCOCC1 ?
PME-1 primary: 30.0*; LYPLA2 counter: -3.8; procasp3 activ: 1.5; procasp7 counter: -2.0; LYPLA1 inh: -2.1; Fam108B inh: -7.8

Results for C/C(=C\c1ccc2c(c1)OCO2)C1Nc2cccc3cccc(c23)N1 ?
PME-1 primary: 37.4*; LYPLA2 counter: 8.4; procasp3 activ: 0.8; procasp7 counter: -2.4; LYPLA1 inh: -10.4

How did CC(=O)NCCC(=O)Nc1cc(S(=O)(=O)N2CCOCC2)ccc1N1CCCC1 do in these assays?
PME-1 primary: 1.8; LYPLA2 counter: 0.8; procasp3 activ: 11.0; procasp7 counter: -7.4; LYPLA1 inh: -2.1; Fam108B inh: -1.8

What do the screens show for `CC(C)=CCc1cc2c(=O)c3c(O)c4c(cc3oc2c(O)c1O)OC(C)C4(C)C` (stereo not given)?
PME-1 primary: 29.7*; LYPLA2 counter: -36.9; procasp3 activ: 5.3; procasp7 counter: 8.9; LYPLA1 inh: -29.2; Fam108B inh: -2.5

Results for CCc1cc(=O)oc2c(C)c(OCC(=O)NCCCN3CCCC3=O)ccc12 ?
PME-1 primary: 6.0; LYPLA2 counter: -1.9; procasp3 activ: 2.5; procasp7 counter: -0.7; LYPLA1 inh: 0.2; Fam108B inh: -0.2

Results for Cc1cc(Nc2n[nH]c(N)c2C#N)ccc1F ?
PME-1 primary: -1.2; LYPLA2 counter: 4.1; procasp3 activ: 2.2; procasp7 counter: -0.4; LYPLA1 inh: 1.1; Fam108B inh: -4.9

How did COc1ccc(Nc2nc(NN)nc(C)c2[N+](=O)[O-])cc1 do in these assays?
PME-1 primary: 28.6*; LYPLA2 counter: 5.9; procasp3 activ: 4.9; procasp7 counter: 6.3; LYPLA1 inh: -5.4; Fam108B inh: 8.6

How did CCOC(=O)N1CCN(C(=O)c2ccc3nc(SCc4ccc(F)cc4)n(C)c3c2)CC1 do in these assays?
PME-1 primary: -4.3; LYPLA2 counter: 28.2*; procasp3 activ: -14.8; procasp7 counter: 5.4; LYPLA1 inh: -27.9; Fam108B inh: 1.1

Results for CSCCC(=O)N1CCC(n2nccc2NC(=O)c2ccc3c(c2)OCO3)CC1 ?
PME-1 primary: 3.5; LYPLA2 counter: 14.9; procasp3 activ: 2.4; procasp7 counter: 0.1; LYPLA1 inh: 3.4; Fam108B inh: -3.7

Results for Fc1cccc2sc(Nc3nc4cc5c(cc4s3)OCCO5)nc12 ?
PME-1 primary: 66.8*; LYPLA2 counter: 6.3; procasp3 activ: -99.7; procasp7 counter: -129.6; LYPLA1 inh: -4.5; Fam108B inh: 9.8
